Test results reported in ChEMBL document CHEMBL3132830, “Discovery of a Potent Anti-tumor Agent through Regioselective Mono-N-acylation of 7H-Pyrrolo[3,2-f]quinazoline-1,3-diamine” (Medchemcomm, 2013).
Activity calls are given as the source filed them. The calls are words filed in the database; no cut-off is given here.

What was measured:
[1] = tested on: MDA-MB-468; test: Growth inhibition of human MDA-MB-468 cells after 72 hrs by MTT assay; type: functional; settings: MDA-MB-468, 72 h
In short: (§1)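 MTT assay in triple-negative breast cancer cells; 72 h continuous compound exposure; top concentration tested 100 μM. GI50 is the concentration giving 50% growth inhibition over 72 h. Values are mean ± SD of at least two independent experiments, each run in duplicate.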

[2] = tested on: MDA-MB-231; test: Growth inhibition of human MDA-MB-231 cells after 72 hrs by MTT assay; type: functional; settings: MDA-MB-231, 72 h; in short: as §1
[3] = tested on: HEK-293T; test: Inhibition of CREB binding protein (unknown origin) expressed in HEK293T cells assessed as reduction in CREB-mediated gene transcription up to 10 uM by CREB reporter gene assay; type: cell-based; settings: Homo sapiens
In short: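 CREB-mediated gene transcription measured with a CREB reporter assay in HEK 293T cells; compound tested at concentrations up to 10 μM.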

[4] = molecular target: T1, Dihydrofolate reductase (Homo sapiens) (UniProt P00374); test: Inhibition of human DHFR up to 10 uM
T1 sequence (whole entry): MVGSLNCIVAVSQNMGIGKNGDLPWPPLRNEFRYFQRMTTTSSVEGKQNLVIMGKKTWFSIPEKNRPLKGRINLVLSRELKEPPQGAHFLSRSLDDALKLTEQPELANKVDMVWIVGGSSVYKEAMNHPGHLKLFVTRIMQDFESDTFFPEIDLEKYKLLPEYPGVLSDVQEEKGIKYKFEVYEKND

[5] = tested on: HMEC; test: Toxicity against HMEC at 10 uM after 24 hrs by MTT assay; type: cell-based; settings: human
In short: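 HMEC given a 24 h drug treatment; toxicity assessed at concentrations up to 10 μM.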

[6] = tested on: HMEC; test: Toxicity against HMEC at 10 uM after 72 hrs by MTT assay; type: cell-based; settings: human
In short: (§2)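 Normal human mammary epithelial cells (HMEC) exposed to compound continuously for 72 h; toxicity read at concentrations from 0.1 μM up to 10 μM.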

[7] = tested on: HMEC; test: Toxicity against HMEC up to 5 uM after 72 hrs by MTT assay; type: cell-based; settings: human; in short: as §2
[8] = tested on: HMEC; test: Toxicity against HMEC at 0.1 uM after 72hrs by MTT assay; type: cell-based; settings: human; in short: as §2

GI50 [1]	GI50 [2]	SMILES	also measured
27.4 µM	25.5 µM	CCCC(=O)Nc1nc(N)c2c(ccc3[nH]ccc32)n1	
> 100 µM	> 100 µM	CC(=O)Nc1nc(NC(C)=O)c2c(ccc3[nH]ccc32)n1	
56.5 µM	32.6 µM	CC(=O)Nc1nc(N)nc2ccc3[nH]ccc3c12	
0.44 µM	1.6 µM	Nc1nc(NC(=O)c2ccc3ccccc3c2)nc2ccc3[nH]ccc3c12	inhibition [3]: inactive; inhibition [4]: inactive; Activity [5]: Non-toxic; Activity [6]: Toxic; Activity [7]: Non-toxic
8.91 µM	8.46 µM	Nc1nc(NC(=O)c2ccc3ccccc3c2)c2c(ccc3[nH]ccc32)n1	
3.34 µM	4.13 µM	Nc1nc(N)c2c(ccc3[nH]ccc32)n1	
> 100 µM	> 100 µM	CC(C)C(=O)Nc1nc(N)nc2ccc3[nH]ccc3c12	
53.5 µM	27.2 µM	CC(=O)Nc1nc(N)c2c(ccc3[nH]ccc32)n1	
24.4 µM	21.4 µM	CCC(=O)Nc1nc(N)c2c(ccc3[nH]ccc32)n1	
26.3 µM	26.9 µM	CCCC(=O)Nc1nc(N)nc2ccc3[nH]ccc3c12	
20.3 µM	18.7 µM	CCC(=O)Nc1nc(N)nc2ccc3[nH]ccc3c12	
29.8 µM	39.7 µM	CC(C)C(=O)Nc1nc(N)c2c(ccc3[nH]ccc32)n1	
11.1 µM	15.6 µM	CC(C)(C)[Si](C)(C)OCCCCC(=O)Nc1nc(N)nc2ccc3[nH]ccc3c12	
0.085 µM	0.15 µM	COc1cccc2c1C(=O)c1c(O)c3c(c(O)c1C2=O)C[C@@](O)(C(=O)CO)C[C@@H]3O[C@H]1C[C@H](N)[C@H](O)[C@H](C)O1 [DOXORUBICIN]	Activity [8]: Toxic
2.24 µM	2.43 µM	CC(C)(C)[Si](C)(C)OCCCCC(=O)Nc1nc(N)c2c(ccc3[nH]ccc32)n1	
